Source: ChEMBL document CHEMBL3351374, “Semisynthetic teicoplanin derivatives as new influenza virus binding inhibitors: synthesis and antiviral studies” (Bioorg Med Chem Lett, 2014)
In brackets after ≈: the same amount, converted by molar mass.

Key:
[1] = Cytotoxicity against MDCK cells assessed as change in cell morphology after 72 hrs by microscopy; format: cell-based, Canis lupus familiaris; settings: dog
Procedure, shortened: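 Uninfected MDCK cells exposed to compound. MCC is the minimal concentration causing minimal alterations in cell morphology, assessed by microscopy.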

[2] = system: Influenza B virus; test: Antiviral activity against Influenza B virus (B/HK/05/1972) infected in MDCK cells assessed as reduction in host cell viability after 72 hrs by MTS assay; format: functional, cell-based; settings: B/Hong Kong/05/1972, MDCK
[3] = system: Influenza A virus; test: Antiviral activity against Influenza A virus (A/PR/8/34(H1N1)) infected in MDCK cells assessed as reduction in host cell viability after 72 hrs by MTS assay; format: functional, organism-based; settings: A/Puerto Rico/8/1934(H1N1)
[4] = Cytotoxicity against MDCK cells assessed as reduction in cell viability after 72 hrs by MTS assay; format: cell-based, Canis lupus familiaris; settings: dog
[5] = system: Influenza A virus; test: Antiviral activity against Influenza A virus A/Virginia/ATCC3/2009 infected in MDCK cells assessed as virus-induced cytopathic effect after 72 hrs by microscopy; format: functional, organism-based; settings: A/Virginia/ATCC3/2009, MDCK
[6] = system: Influenza A virus; test: Antiviral activity against Influenza A virus (A/PR/8/34(H1N1)) infected in MDCK cells assessed as virus-induced cytopathic effect after 72 hrs by microscopy; format: functional, organism-based; settings: A/Puerto Rico/8/1934(H1N1)
[7] = system: Influenza B virus; test: Antiviral activity against Influenza B virus (B/HK/05/1972) infected in MDCK cells assessed as virus-induced cytopathic effect after 72 hrs by microscopy; format: functional, cell-based; settings: B/Hong Kong/05/1972, MDCK
[8] = Antiviral activity against Influenza A virus (A/HK/7/1987(H3N2)) infected in MDCK cells assessed as virus-induced cytopathic effect after 72 hrs by microscopy; format: functional, cell-based, Influenza A virus (A/Hong Kong/7/1987(H3N2))
[9] = Antiviral activity against Influenza A virus (A/HK/7/1987(H3N2)) infected in MDCK cells assessed as reduction in host cell viability after 72 hrs by MTS assay; format: functional, cell-based, Influenza A virus (A/Hong Kong/7/1987(H3N2))
[10] = Retention time of the compound by HPLC method; format: physicochemical
[11] = system: Influenza A virus; test: Antiviral activity against Influenza A virus A/Virginia/ATCC3/2009 infected in MDCK cells assessed as reduction in host cell viability after 72 hrs by MTS assay; format: functional, organism-based; settings: A/Virginia/ATCC3/2009, MDCK
[12] = system: Staphylococcus epidermidis; test: Antibacterial activity against biofilm forming Staphylococcus epidermidis ATCC 35984 by broth microdilution method; format: functional
[13] = system: Staphylococcus epidermidis; test: Antibacterial activity against biofilm forming Staphylococcus epidermidis harboring mecA gene by broth microdilution method; format: functional
[14] = system: Enterococcus faecalis; test: Antibacterial activity against vanA gene-positive Enterococcus faecalis ATCC 51299 by broth microdilution method; format: functional
[15] = system: Influenza A virus; test: Antiviral activity against Influenza A virus infected in chicken RBC assessed as minimum concentration required for inhibition of 4 hemagglutinating units of virus-induced hemagglutination after 1 hr by microscopy; format: functional
Procedure, shortened: (§1)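 Chicken red blood cells incubated with virus at 1, 2 or 4 HA-U plus compound. The value is the minimal concentration causing inhibition of hemagglutination.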

[16] = system: Influenza A virus; test: Antiviral activity against Influenza A virus infected in chicken RBC assessed as minimum concentration required for inhibition of 1 hemagglutinating unit of virus-induced hemagglutination after 1 hr by microscopy; format: functional; procedure, shortened: as §1
[17] = system: Enterococcus faecalis; test: Antibacterial activity against Enterococcus faecalis ATCC 29212 by broth microdilution method; format: functional
[18] = system: Staphylococcus aureus; test: Antibacterial activity against methicillin-sensitive Staphylococcus aureus ATCC 29213 by broth microdilution method; format: functional
[19] = system: Enterococcus faecalis; test: Antibacterial activity against vanA gene-positive Enterococcus faecalis 15376 by broth microdilution method; format: functional
[20] = system: Staphylococcus aureus; test: Antibacterial activity against methicillin-resistant Staphylococcus aureus ATCC 33591 by broth microdilution method; format: functional
[21] = system: Influenza A virus; test: Antiviral activity against Influenza A virus infected in chicken RBC assessed as minimum concentration required for inhibition of 2 hemagglutinating units of virus-induced hemagglutination after 1 hr by microscopy; format: functional; procedure, shortened: as §1
[22] = system: Bacillus spizizenii; test: Antibacterial activity against Bacillus subtilis ATCC 6633 by broth microdilution method; format: functional
[23] = Selectivity ratio of MCC for MDCK cells assessed as change in cell morphology after 72 hrs by microscopy to EC50 for Influenza A virus A/Virginia/ATCC3/2009 infected in MDCK cells; format: cell-based; settings: dog
[24] = Selectivity ratio of CC50 for MDCK cells assessed as reduction in cell viability after 72 hrs by MTS assay to EC50 for Influenza A virus A/Virginia/ATCC3/2009 infected in MDCK cells; format: cell-based; settings: dog, read-out: Ratio CC50/EC50
[25] = Inhbition of Influenza A virus (A/X-31(H3N2) hemagglutinin binding to 2 hrs compound pre-incubated MDCK cells assessed as reduction in viral RNA measured after 1 hr by RT-qPCR analysis; format: cell-based
Procedure, shortened: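 Influenza virus binding to MDCK host cells measured with compound at 50, 10, 2 and 0.4 µM.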

[26] = Cytotoxicity against chicken RBC assessed as minimum concentration required for hemagglutination by microscopy; format: cell-based, Gallus gallus; settings: erythrocyte
Procedure, shortened: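 Chicken red blood cells incubated with compound without virus. The value is the minimal concentration causing hemagglutination.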

Structure (SMILES) | MCC at 72 h [1] | EC50 [2] | EC50 [3] | CC50 at 72 h [4] | EC50 [5] | EC50 [6] | EC50 [7] | EC50 [8] | EC50 [9] | Retention_time [10] | EC50 [11] | MIC [12] | MIC [13] | MIC [14] | MIC [17] | MIC [18] | MIC [19] | MIC [20] | MIC [22] | other results
COc1ccc(CO[C@H]2[C@H](OC)[C@@H](OC)[C@@H](OC)O[C@@H]2COCCOCCOCCOCCOCc2cn([C@H]3C(=O)N[C@@H]4Cc5ccc(c(Cl)c5)Oc5cc6cc(c5O)Oc5ccc(cc5Cl)[C@@H](O[C@@H]5O[C@H](CO)[C@@H](O)[C@H](O)[C@H]5NC(C)=O)[C@@H]5NC(=O)[C@H](NC(=O)[C@@H]6NC(=O)[C@@H](NC4=O)c4cc(O)cc(c4)Oc4cc3ccc4O)c3ccc(O)c(c3)-c3c(O)cc(O)cc3[C@@H](C(=O)O)NC5=O)nn2)cc1 [listing 1 of 2 here] | ≥ 20 µM | > 100 µM | > 100 µM | 47 µM | > 100 µM | > 100 µM | > 100 µM | > 100 µM | > 100 µM | 5.73 min | > 100 µM | – | – | – | – | – | – | – | – | –
C.CCCCCCCCO[C@H]1[C@@H](OC)O[C@H](COCCOCCOCCOCCOCc2cn([C@H]3C(=O)N[C@@H]4Cc5ccc(c(Cl)c5)Oc5cc6cc(c5O)Oc5ccc(cc5Cl)[C@@H](O[C@@H]5O[C@H](CO)[C@@H](O)[C@H](O)[C@H]5NC(C)=O)[C@@H]5NC(=O)[C@H](NC(=O)[C@@H]6NC(=O)[C@@H](NC4=O)c4cc(O)cc(c4)Oc4cc3ccc4O)c3ccc(O)c(c3)-c3c(O)cc(O)cc3[C@@H](C(=O)O)NC5=O)nn2)[C@@H](O)[C@@H]1OCCCCCCCC [listing 1 of 2 here] | – | – | – | – | – | – | – | – | – | – | – | 8 µg/mL | 256 µg/mL | 4 µg/mL | 2 µg/mL | 16 µg/mL | 8 µg/mL | 8 µg/mL | 4 µg/mL | Activity [15]: 3.1 µM; Activity [16]: 0.39 µM; Activity [21]: 0.78 µM
C.CCCCCCCCO[C@H]1[C@@H](OC)O[C@H](COCCOCCOCCOCCOCc2cn([C@H]3C(=O)N[C@@H]4Cc5ccc(c(Cl)c5)Oc5cc6cc(c5O)Oc5ccc(cc5Cl)[C@@H](O[C@@H]5O[C@H](CO)[C@@H](O)[C@H](O)[C@H]5NC(C)=O)[C@@H]5NC(=O)[C@H](NC(=O)[C@@H]6NC(=O)[C@@H](NC4=O)c4cc(O)cc(c4)Oc4cc3ccc4O)c3ccc(O)c(c3)-c3c(O)cc(O)cc3[C@@H](C(=O)O)NC5=O)nn2)[C@@H](O)[C@@H]1OCCCCCCCC [listing 2 of 2 here] | ≥ 4 µM | > 100 µM | > 100 µM | 12 µM | 1.8 µM | > 100 µM | > 100 µM | 2.3 µM | 2.2 µM | 8.17 min | 1.3 µM | – | – | – | – | – | – | – | – | selectivity ratio at 72 h [23]: 4; selectivity ratio at 72 h [24]: 4; IC50 [25]: 7 µM; Activity [26]: 50 µM
CC(=O)N[C@H]1[C@H]([C@H](O)[C@H](O)CO)OC(C(=O)O)=C[C@@H]1NC(=N)N [ZANAMIVIR] | > 100 µM | 9.4 µM | 0.5 µM | > 100 µM | 45 µM | 0.47 µM | 12 µM | 8.9 µM | 9 µM | – | 20 µM | – | – | – | – | – | – | – | – | –
CCCCCCCCO[C@@H]1[C@@H](OCCCCCCCC)[C@@H](OC)O[C@H](COCCOCCOCCOCCOCc2cn([C@H]3C(=O)N[C@@H]4Cc5ccc(c(Cl)c5)Oc5cc6cc(c5O)Oc5ccc(cc5Cl)[C@@H](O[C@@H]5O[C@H](CO)[C@@H](O)[C@H](O)[C@H]5NC(C)=O)[C@@H]5NC(=O)[C@H](NC(=O)[C@@H]6NC(=O)[C@@H](NC4=O)c4cc(O)cc(c4)Oc4cc3ccc4O)c3ccc(O)c(c3)-c3c(O)cc(O)cc3[C@@H](C(=O)O)NC5=O)nn2)[C@H]1OCc1ccc(OC)cc1 [listing 1 of 2 here] | 20 µM | 1.5 µM | 1.2 µM | 11 µM | 1.4 µM | 0.8 µM | > 100 µM | 1.8 µM | 1.2 µM | 8.16 min | < 0.8 µM | – | – | – | – | – | – | – | – | selectivity ratio at 72 h [23]: 4; selectivity ratio at 72 h [24]: 4; IC50 [25]: 4.7 µM; Activity [26]: 50 µM
COc1ccc(CO[C@H]2[C@H](OC)[C@@H](OC)[C@@H](OC)O[C@@H]2COCCOCCOCCOCCOCc2cn([C@H]3C(=O)N[C@@H]4Cc5ccc(c(Cl)c5)Oc5cc6cc(c5O)Oc5ccc(cc5Cl)[C@@H](O[C@@H]5O[C@H](CO)[C@@H](O)[C@H](O)[C@H]5NC(C)=O)[C@@H]5NC(=O)[C@H](NC(=O)[C@@H]6NC(=O)[C@@H](NC4=O)c4cc(O)cc(c4)Oc4cc3ccc4O)c3ccc(O)c(c3)-c3c(O)cc(O)cc3[C@@H](C(=O)O)NC5=O)nn2)cc1 [listing 2 of 2 here] | – | – | – | – | – | – | – | – | – | – | – | 16 µg/mL (≈ 8.06 µM) | 32 µg/mL (≈ 16.1 µM) | 32 µg/mL (≈ 16.1 µM) | 32 µg/mL (≈ 16.1 µM) | 16 µg/mL (≈ 8.06 µM) | 32 µg/mL (≈ 16.1 µM) | 32 µg/mL (≈ 16.1 µM) | 16 µg/mL (≈ 8.06 µM) | –
NC12CC3CC(CC(C3)C1)C2 [AMANTADINE] | > 500 µM | > 500 µM | 111 µM | > 500 µM | > 500 µM | – | > 500 µM | 0.45 µM | 0.5 µM | – | > 500 µM | – | – | – | – | – | – | – | – | –
NC(=O)c1ncn([C@@H]2O[C@H](CO)[C@@H](O)[C@H]2O)n1 [RIBAVIRIN] | ≥ 20 µM | 8.2 µM | 21 µM | > 100 µM | – | – | – | 6.8 µM | 7.3 µM | – | – | – | – | – | – | – | – | – | – | –
CCCCCCCCO[C@@H]1[C@@H](OCCCCCCCC)[C@@H](OC)O[C@H](COCCOCCOCCOCCOCc2cn([C@H]3C(=O)N[C@@H]4Cc5ccc(c(Cl)c5)Oc5cc6cc(c5O)Oc5ccc(cc5Cl)[C@@H](O[C@@H]5O[C@H](CO)[C@@H](O)[C@H](O)[C@H]5NC(C)=O)[C@@H]5NC(=O)[C@H](NC(=O)[C@@H]6NC(=O)[C@@H](NC4=O)c4cc(O)cc(c4)Oc4cc3ccc4O)c3ccc(O)c(c3)-c3c(O)cc(O)cc3[C@@H](C(=O)O)NC5=O)nn2)[C@H]1OCc1ccc(OC)cc1 [listing 2 of 2 here] | – | – | – | – | – | – | – | – | – | – | – | 16 µg/mL (≈ 7.34 µM) | 256 µg/mL (≈ 117 µM) | 256 µg/mL (≈ 117 µM) | 32 µg/mL (≈ 14.7 µM) | 128 µg/mL (≈ 58.7 µM) | 128 µg/mL (≈ 58.7 µM) | 64 µg/mL (≈ 29.3 µM) | 256 µg/mL (≈ 117 µM) | Activity [15]: 12 µM; Activity [16]: 0.78 µM; Activity [21]: 6.3 µM
CC(N)C12CC3CC(CC(C3)C1)C2 (stereo unspecified) [RIMANTADINE] | ≥ 500 µM | > 500 µM | 5.3 µM | > 500 µM | > 500 µM | 4.6 µM | > 500 µM | 0.051 µM | 0.046 µM | – | > 500 µM | – | – | – | – | – | – | – | – | –
